Laboratory results: PMC10870110 (RSC Advances, 2024)

Columns and labels:
[1] = test system: A375 human melanoma cell line; test: Cytotoxicity by SRB assay on A375 cells; type: cell-based; conditions: read-out: IC50 on A375 cells, 72 h treatment, mean ± SD (n = 3)
Summary of the method: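 A375 cells kept in DMEM with 10% FBS and 100 U mL−1 penicillin/streptomycin at 37 °C, 5% CO2. Seeded, grown 24 h, then exposed 72 h to test compound at 0.01–100 μM. Fixed in 10% TCA (1 h, 4 °C), stained with 0.4% w/v SRB (10 min, dark), washed with 1% acetic acid, dye dissolved in 10 mM Tris pH 10.5, A540 read.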

[2] = test system: normal human skin fibroblast cells (HSF); test: Cytotoxicity by SRB assay on normal HSF cells; type: cell-based; conditions: for IC50: Homo sapiens, Skin fibroblast, read-out: HSF IC50; for Selectivity index (SI): IC50 of normal cells (HSF)/IC50 of tumor cells (A375)
Summary of the method: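 Normal human skin fibroblasts (HSF) grown in DMEM/10% FBS/penicillin-streptomycin, 37 °C, 5% CO2. Plated 24 h, then 72 h with test compound at 0.01–100 μM. TCA fixation, SRB staining, 10 mM Tris pH 10.5 solubilisation, absorbance at 540 nm. IC50 by Emax curve fit, mean ± SD. Selectivity index = IC50 in HSF / IC50 in A375.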

[3] = target: VEGFR-2 (Homo sapiens, UniProt P35968); test: VEGFR-2 inhibition assay; type: cell-based
[4] = test system: A375 cells; test: Scratch wound healing assay; type: cell-based, human; conditions: 4j at 0.5 μM
Summary of the method: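 Confluent A375 monolayers (1 × 10^5 cells/well seeding) scored with a pipette tip to give one straight cell-free line, PBS-rinsed, then exposed to test compound. Gap imaged at ×100 at 0, 24, 48 and 72 h; horizontal wound width measured. Closure % = 100 − (Wt/W0 × 100). Triplicates, mean ± SD; ANOVA with Tukey post-hoc, P < 0.05.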

[5] = target: BRAF^V600E (Homo sapiens, UniProt P15056, V600E); test: BRAF^V600E inhibition assay; type: cell-based
[6] = test system: A375 cells; test: Annexin V-FITC/PI apoptosis assay; type: cell-based, human; conditions: A375, IC50 concentration, 48 h
[7] = test system: A375 cells; test: Cell cycle analysis by DNA flow cytometry; type: cell-based, human; conditions: A375, 48 h treatment

Sequence of BRAF^V600E (P15056 whole entry V600E): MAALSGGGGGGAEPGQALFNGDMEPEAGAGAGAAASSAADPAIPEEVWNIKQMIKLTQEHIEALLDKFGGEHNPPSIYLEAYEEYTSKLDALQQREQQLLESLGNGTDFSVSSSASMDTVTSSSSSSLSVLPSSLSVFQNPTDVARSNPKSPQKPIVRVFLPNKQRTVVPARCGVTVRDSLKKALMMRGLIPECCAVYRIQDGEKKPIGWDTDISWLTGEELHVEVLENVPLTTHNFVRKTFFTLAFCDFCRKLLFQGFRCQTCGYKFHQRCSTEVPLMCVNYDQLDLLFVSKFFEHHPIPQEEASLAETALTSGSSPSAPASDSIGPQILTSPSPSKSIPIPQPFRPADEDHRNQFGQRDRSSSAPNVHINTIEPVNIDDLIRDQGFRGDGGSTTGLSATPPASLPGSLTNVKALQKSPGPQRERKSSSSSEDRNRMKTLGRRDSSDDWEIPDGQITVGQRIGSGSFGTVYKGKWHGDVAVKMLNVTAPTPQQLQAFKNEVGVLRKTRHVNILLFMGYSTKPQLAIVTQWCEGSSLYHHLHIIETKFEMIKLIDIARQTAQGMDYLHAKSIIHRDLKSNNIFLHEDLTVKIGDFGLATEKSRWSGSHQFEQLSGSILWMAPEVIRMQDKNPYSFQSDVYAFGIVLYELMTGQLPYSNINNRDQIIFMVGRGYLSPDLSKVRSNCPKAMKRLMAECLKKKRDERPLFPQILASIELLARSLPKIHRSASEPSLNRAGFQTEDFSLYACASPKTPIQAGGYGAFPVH
Sequence of VEGFR-2 (P35968 20-1356): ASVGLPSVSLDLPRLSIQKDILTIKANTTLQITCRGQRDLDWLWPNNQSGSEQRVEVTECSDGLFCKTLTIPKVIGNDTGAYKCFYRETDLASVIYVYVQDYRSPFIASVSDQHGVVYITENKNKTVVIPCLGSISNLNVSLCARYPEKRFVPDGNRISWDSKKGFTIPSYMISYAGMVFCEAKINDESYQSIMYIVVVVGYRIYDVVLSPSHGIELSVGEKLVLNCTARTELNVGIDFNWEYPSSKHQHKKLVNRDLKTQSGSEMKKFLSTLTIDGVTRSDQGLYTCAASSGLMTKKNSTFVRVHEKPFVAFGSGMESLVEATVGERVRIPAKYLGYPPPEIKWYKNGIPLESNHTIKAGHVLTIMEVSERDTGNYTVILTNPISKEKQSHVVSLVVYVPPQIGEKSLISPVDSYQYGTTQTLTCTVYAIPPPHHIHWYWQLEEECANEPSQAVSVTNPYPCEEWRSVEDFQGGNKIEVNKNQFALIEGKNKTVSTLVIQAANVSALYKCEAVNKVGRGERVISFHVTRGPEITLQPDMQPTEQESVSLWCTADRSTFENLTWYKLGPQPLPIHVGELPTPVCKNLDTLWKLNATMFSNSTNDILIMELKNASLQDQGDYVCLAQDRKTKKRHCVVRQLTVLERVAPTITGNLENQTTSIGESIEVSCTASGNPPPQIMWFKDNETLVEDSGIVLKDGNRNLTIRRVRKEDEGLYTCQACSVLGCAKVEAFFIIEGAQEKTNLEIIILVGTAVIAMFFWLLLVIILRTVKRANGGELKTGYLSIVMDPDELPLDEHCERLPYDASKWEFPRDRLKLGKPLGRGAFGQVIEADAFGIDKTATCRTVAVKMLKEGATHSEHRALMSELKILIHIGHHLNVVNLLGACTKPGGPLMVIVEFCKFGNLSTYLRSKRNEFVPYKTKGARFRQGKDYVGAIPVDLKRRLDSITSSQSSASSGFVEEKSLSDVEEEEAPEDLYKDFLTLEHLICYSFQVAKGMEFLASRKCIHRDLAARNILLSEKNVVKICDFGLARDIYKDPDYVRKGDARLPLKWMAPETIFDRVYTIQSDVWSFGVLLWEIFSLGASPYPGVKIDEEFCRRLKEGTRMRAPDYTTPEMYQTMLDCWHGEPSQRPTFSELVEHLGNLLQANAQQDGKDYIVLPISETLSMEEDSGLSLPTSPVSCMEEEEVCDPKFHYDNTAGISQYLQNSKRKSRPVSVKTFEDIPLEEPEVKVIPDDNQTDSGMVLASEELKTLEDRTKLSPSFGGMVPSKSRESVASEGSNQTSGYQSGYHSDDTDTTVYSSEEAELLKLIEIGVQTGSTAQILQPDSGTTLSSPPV

## O=C1C(n2nc(-c3c(O)c4ccccc4oc3=O)cc2-c2ccc(F)cc2)c2ccccc2N1Cc1ccccc1 (stereo not shown) [Compound 4c, 1-Benzyl-3-(5-(4-fluorophenyl)-3-(4-hydroxy-2-oxo-2H-chromen-3-yl)-1H-pyrazol-1-yl) indolin-2-one]
[1]
  IC50: 4.6 ± 0.32 µM

## O=C1C(n2nc(-c3c(O)c4ccccc4oc3=O)cc2-c2ccc(F)cc2)c2cc(Cl)ccc2N1Cc1ccccc1 (stereo not shown) [Compound 4f, 1-Benzyl-5-chloro-3-(5-(4-fluorophenyl)-3-(4-hydroxy-2-oxo-2H-chromen-3-yl)-1H-pyrazol-1-yl) indolin-2-one]
[1]
  IC50: 1.11 ± 0.02 µM
[2]
  IC50: 4.18 ± 0.25 µM
  Selectivity index (SI): 3.6

## O=C1C(n2nc(-c3c(O)c4ccccc4oc3=O)cc2-c2ccc(F)cc2)c2cc(Br)ccc2N1Cc1ccccc1 (stereo not shown) [Compound 4i, 1-Benzyl-5-bromo-3-(5-(4-fluorophenyl)-3-(4-hydroxy-2-oxo-2H-chromen-3-yl)-1H-pyrazol-1-yl)indolin-2-one]
[2]
  IC50: 3.26 ± 0.29 µM
  Selectivity index (SI): 2.5

## O=C1Nc2ccc(OC(F)(F)F)cc2C1n1nc(-c2c(O)c3ccccc3oc2=O)cc1-c1ccc(F)cc1 (stereo not shown) [Compound 4j, 3-(5-(4-Fluorophenyl)-3-(4-hydroxy-2-oxo-2H-chromen-3-yl)-1H-pyrazol-1-yl)-5 (trifluoromethoxy) indolin-2-one]
[3]
  IC50: 0.64 ± 0.08 µM
[4]; A375, 24 h
  scratch closure: 14.28%
[4]; A375, 48 h
  scratch closure: 17.57%
[4]; A375, 72 h
  scratch closure: 35.16%
[5]
  fold more active than the reference sorafenib (BRAF^V600E inhibition): 2 fold
[5]; BRAF^V600E IC50, A375 cells, 24 h exposure, ELISA
  IC50: 1.03 µM
[2]
  IC50: 9.58 ± 0.73 µM
  Selectivity index (SI): 9.9
[6]
  early apoptosis (Q2-4): 6.07%
  late apoptosis (Q2-2): 2.3%
  necrotic cell death (Q2-1): 2.52%
[6]; apoptosis plus necrosis
  total cell death: ~10.22%
[7]
  cell percentage in the G2/M phase: 16.00%
  cell percentage of the S phase: 9.86%
  cell population of the G0/G1-phase: 74.14%
  cell population of the pre-G phase: 1.88%

## O=C1C(n2nc(-c3c(O)c4ccccc4oc3=O)cc2-c2ccc(Cl)cc2)c2ccccc2N1Cc1ccccc1 (stereo not shown) [Compound 5c, 1-Benzyl-3-(5-(4-chlorophenyl)-3-(4-hydroxy-2-oxo-2H-chromen-3-yl)-1H-pyrazol-1-yl)indolin-2-one]
[1]
  IC50: 3.8 ± 0.22 µM

## O=C1C(n2nc(-c3c(O)c4ccccc4oc3=O)cc2-c2ccc(Cl)cc2)c2cc(Cl)ccc2N1Cc1ccccc1 (stereo not shown) [Compound 5f, 1-Benzyl-5-chloro-3-(5-(4-chlorophenyl)-3-(4-hydroxy-2-oxo-2H-chromen-3-yl)-1H-pyrazol-1-yl)indolin-2-one]
[2]
  IC50: 3.59 ± 0.32 µM
  Selectivity index (SI): 3.3

## O=C1C(n2nc(-c3c(O)c4ccccc4oc3=O)cc2-c2ccc(Cl)cc2)c2cc(Br)ccc2N1Cc1ccccc1 (stereo not shown) [Compound 5i, 1-Benzyl-5-bromo-3-(5-(4-chlorophenyl)-3-(4-hydroxy-2-oxo-2H-chromen-3-yl)-1H-pyrazol-1-yl)indolin-2-one]
[2]
  IC50: 3.63 ± 0.76 µM
  Selectivity index (SI): 3.5

## CNC(=O)c1cc(Oc2ccc(NC(=O)Nc3ccc(Cl)c(C(F)(F)F)c3)cc2)ccn1 [Sorafenib, reference compound]
[4]; A375, 24 h
  scratch closure: 9.15%
[4]; A375, 48 h
  scratch closure: 12.07%
[4]; A375, 72 h
  scratch closure: 24.17%
[6]
  apoptotic cell death: 9.6%
[7]
  cell percentage in the G2/M phase: 23.02%
  cell population of the G0/G1-phase: 60.43%
  cell population of the pre-G phase: 22.88%
